Laboratory results from ChEMBL document CHEMBL1127430, “Novel zinc chelators which inhibit the binding of HIV-EP1 (HIV enhancer binding protein) to NF-kappa B recognition sequence” (J Med Chem, 1994).

Key:
[1] = target: Zinc finger protein 40 (Homo sapiens) (UniProt P15822); assay: Inhibition of human DNA binding to HIV-EP1 (enhancer binding protein) at 1.0 mM concentration
[2] = target: Zinc finger protein 40 (Homo sapiens) (UniProt P15822); conditions: 4.0 mM
[3] = target: Zinc finger protein 40 (Homo sapiens) (UniProt P15822); assay: Inhibition of human DNA binding to HIV-EP1 (enhancer binding protein) at 0.1 mM concentration
[4] = target: Zinc finger protein 40 (Homo sapiens) (UniProt P15822); assay: Inhibition of human DNA binding to HIV-EP1 (enhancer binding protein) at 0.4 mM concentration
[5] = target: Zinc finger protein 40 (Homo sapiens) (UniProt P15822); assay: Inhibition of human DNA binding to HIV-EP1 (enhancer binding protein) at 0.01 mM concentration
[6] = target: Zinc finger protein 40 (Homo sapiens) (UniProt P15822); assay: Inhibition of human DNA binding to HIV-EP1 (enhancer binding protein) at 0.7 mM concentration
[7] = target: Zinc finger protein 40 (Homo sapiens) (UniProt P15822); assay: Inhibition of human DNA binding to HIV-EP1 (enhancer binding protein) at 0.7 mM concentration and 2.1 mM of ZnSO4
Procedure, shortened: (§1)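 Same HIV-EP1 κB-site binding assay: protein with ligand and poly(dI-dC), 30 min at room temperature, in H2O-CH3OH (96:4), then labelled κB oligonucleotide. ZnSO4 at the stated level was introduced either during or after the ligand inhibition reaction. Read-out is percentage of HIV-EP1 bound to DNA.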

[8] = target: Zinc finger protein 40 (Homo sapiens) (UniProt P15822); assay: Inhibition of human DNA binding to HIV-EP1 (enhancer binding protein) at 0.05 mM concentration
[9] = target: Zinc finger protein 40 (Homo sapiens) (UniProt P15822); assay: Inhibition of human DNA binding to HIV-EP1 (enhancer binding protein) at 0.7 mM concentration and 0.7 mM of ZnSO4; procedure, shortened: as §1

Chain of Zinc finger protein 40 (Homo sapiens) (P15822 whole entry, looked up): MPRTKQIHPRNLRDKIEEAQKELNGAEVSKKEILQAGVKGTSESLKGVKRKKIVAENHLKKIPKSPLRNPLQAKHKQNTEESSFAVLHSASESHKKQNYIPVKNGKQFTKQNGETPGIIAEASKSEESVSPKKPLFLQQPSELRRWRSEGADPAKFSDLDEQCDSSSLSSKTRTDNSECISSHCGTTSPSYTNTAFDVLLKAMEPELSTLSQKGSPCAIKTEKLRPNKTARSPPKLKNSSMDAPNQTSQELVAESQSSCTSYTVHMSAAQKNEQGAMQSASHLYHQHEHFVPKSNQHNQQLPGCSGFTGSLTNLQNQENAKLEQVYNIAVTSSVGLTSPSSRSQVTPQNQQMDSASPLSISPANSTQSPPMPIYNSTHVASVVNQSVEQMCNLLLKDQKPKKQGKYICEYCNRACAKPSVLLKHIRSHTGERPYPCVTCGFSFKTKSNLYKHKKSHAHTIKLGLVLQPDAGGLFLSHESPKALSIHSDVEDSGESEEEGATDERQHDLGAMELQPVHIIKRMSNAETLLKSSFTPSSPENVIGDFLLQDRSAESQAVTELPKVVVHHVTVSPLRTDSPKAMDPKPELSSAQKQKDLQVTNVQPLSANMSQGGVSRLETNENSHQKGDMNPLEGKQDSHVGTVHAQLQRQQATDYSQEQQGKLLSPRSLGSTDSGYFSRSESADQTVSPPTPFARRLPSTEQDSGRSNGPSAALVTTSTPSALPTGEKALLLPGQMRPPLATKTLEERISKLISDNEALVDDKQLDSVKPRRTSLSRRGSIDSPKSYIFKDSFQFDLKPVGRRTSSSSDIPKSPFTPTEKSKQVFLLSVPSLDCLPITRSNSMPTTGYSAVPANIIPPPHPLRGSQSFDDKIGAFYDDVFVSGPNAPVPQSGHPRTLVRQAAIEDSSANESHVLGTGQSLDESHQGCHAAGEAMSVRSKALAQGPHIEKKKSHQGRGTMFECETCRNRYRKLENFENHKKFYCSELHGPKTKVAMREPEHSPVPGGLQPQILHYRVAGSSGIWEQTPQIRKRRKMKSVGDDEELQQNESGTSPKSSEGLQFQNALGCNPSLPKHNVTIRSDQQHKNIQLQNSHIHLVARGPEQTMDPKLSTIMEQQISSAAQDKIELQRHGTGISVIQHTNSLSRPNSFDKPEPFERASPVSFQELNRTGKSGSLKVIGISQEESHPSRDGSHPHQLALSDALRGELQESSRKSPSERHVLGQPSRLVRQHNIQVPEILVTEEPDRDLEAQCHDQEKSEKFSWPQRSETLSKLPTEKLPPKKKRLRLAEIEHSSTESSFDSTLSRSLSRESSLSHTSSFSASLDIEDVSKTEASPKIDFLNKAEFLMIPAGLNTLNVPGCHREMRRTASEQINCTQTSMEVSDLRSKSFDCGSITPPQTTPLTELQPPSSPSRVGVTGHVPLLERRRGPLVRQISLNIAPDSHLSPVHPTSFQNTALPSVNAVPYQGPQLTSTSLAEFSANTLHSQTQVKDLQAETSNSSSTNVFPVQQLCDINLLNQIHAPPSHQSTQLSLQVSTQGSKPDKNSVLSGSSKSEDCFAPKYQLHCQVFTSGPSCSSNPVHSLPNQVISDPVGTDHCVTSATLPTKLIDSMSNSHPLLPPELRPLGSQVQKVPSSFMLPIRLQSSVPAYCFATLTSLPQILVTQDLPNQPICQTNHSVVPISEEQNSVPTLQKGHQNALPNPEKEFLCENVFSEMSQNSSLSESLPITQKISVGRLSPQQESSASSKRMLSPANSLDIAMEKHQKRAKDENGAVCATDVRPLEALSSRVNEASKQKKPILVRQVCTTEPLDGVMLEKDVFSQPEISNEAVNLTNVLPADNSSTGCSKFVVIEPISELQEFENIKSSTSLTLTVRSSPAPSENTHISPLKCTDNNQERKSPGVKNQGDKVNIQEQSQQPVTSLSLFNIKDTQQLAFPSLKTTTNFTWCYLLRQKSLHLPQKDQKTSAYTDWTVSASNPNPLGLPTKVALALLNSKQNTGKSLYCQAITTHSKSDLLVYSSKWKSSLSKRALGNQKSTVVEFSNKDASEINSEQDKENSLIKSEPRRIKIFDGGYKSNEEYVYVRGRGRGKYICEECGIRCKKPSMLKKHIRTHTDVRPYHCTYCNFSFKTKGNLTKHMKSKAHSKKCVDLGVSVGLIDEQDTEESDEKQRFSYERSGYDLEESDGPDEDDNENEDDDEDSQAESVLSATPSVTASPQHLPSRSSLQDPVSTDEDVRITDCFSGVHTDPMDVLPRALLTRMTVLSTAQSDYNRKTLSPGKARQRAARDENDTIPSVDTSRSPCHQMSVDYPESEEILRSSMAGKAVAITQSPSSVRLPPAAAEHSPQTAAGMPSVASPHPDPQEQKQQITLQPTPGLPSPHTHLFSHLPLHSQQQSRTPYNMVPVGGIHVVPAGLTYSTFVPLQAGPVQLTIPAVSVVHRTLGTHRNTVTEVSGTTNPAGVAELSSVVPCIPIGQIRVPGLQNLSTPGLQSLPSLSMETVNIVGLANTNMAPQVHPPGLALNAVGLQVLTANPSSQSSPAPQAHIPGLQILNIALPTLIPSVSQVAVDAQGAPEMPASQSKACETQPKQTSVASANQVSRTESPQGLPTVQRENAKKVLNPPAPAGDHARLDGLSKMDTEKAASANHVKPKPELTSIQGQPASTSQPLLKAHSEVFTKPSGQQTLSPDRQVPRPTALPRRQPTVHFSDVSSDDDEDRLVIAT

Binding [1]	Binding [2]	Binding [3]	Binding [4]	Binding [5]	Binding [6]	Binding [7]	Binding [8]	Binding [9]	SMILES
33%	16%								O=C(O)CN(CCN(CC(=O)O)CC(=O)O)CC(=O)O
0%		68%	4%	100%	0%	100%	81%	100%	COC(=O)[C@H](Cc1c[nH]cn1)NCc1cc(N(C)C)cc(CN[C@@H](Cc2c[nH]cn2)C(=O)OC)n1
